The source of these data is ChEMBL document CHEMBL4304755, “Diacetal Ditellurides as Highly Active and Selective Antiparasitic Agents toward Leishmania amazonensis” (ACS Med Chem Lett, 2019).

For one series, the system named is Leishmania chagasi. As to the kind of experiment: Antileishmanial activity against amastigotes stage of Leishmania chagasi MHOM/BR/1972/LD infected in BALB/c mouse bone-marrow derived macrophages incubated for 3 days by hematoxylin-eosin staining based cell counting method. In kind it is functional, organism-based. Conditions: 72 h.
Series [1] relates to Leishmania amazonensis. Nature of the series: Ratio of IC50 for miltefosine to IC50 for test compound for antileishmanial activity against promastigote stage of Leishmania amazonensis MHOM/BR/Josefa incubated for 72 hrs by XTT assay. In kind it is functional.
The nature of series [2]: Selectivity index, ratio of CC50 for mouse J774A1 cells to IC50 for promastigote stage of Leishmania amazonensis MHOM/BR/Josefa. The format is toxicity. Conditions: read-out: Ratio CC50/IC50. The procedure, abridged: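 SI is calculated as CC50 on J774A1 cells divided by the corresponding IC50 on promastigotes.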
Series [3] relates to Leishmania amazonensis. Nature of the series: Antileishmanial activity against promastigote stage of Leishmania amazonensis MHOM/BR/Josefa incubated for 72 hrs by XTT assay. The format is functional, organism-based. The procedure, abridged:
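Promastigotes; IC50 is the concentration giving 50% growth inhibition. Values are mean ± SD of three separate experiments.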
(In general: Formazan colour is commonly taken as a measure of viable cells.)

Series [4] is described as follows: Cytotoxicity against BALB/c mouse peritoneal macrophages incubated for 48 hrs by MTT assay. The format is cell-based, Peritoneal macrophage. The procedure, abridged:
(§1)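 Intracellular amastigotes in macrophages and the matched macrophage cytotoxicity readout. Values are mean ± SD from three different experiments.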

For series [5], the system named is Leishmania amazonensis. Nature of the series: Antileishmanial activity against amastigotes stage of Leishmania amazonensis MHOM/BR/Josefa infected in BALB/c mouse peritoneal macrophage incubated for 48 hrs by Giemsa staining based microscopic method. In kind it is functional, organism-based. The procedure, abridged:
as §1

Series [6] in a line: Selectivity index, ratio of CC50 for BALB/c mouse peritoneal macrophage to IC50 for amastigotes stage of Leishmania amazonensis MHOM/BR/Josefa infected in BALB/c mouse peritoneal macrophage. In kind it is toxicity. The settings on record: peritoneal macrophages, read-out: Ratio CC50/IC50.
In series [7] the test system is Leishmania amazonensis. Nature of the series: Antileishmanial activity against promastigote stage of Leishmania amazonensis MHOM/BR/73/M2269 by erythrosine-B staining based Neubauer chamber based cell counting method. In kind it is functional, organism-based.

What is called IC50 is the concentration needed to halve the response being measured. Read a high IC50 as weaker potency in that assay. `COc1ccc([Te]2(Cl)OC3(CCCCC3)/C2=C\Cl)cc1` (stereo unspecified) came in with an IC50 in the series with Leishmania chagasi of 0.5 µM.

On to `CC1(c2cccc([Te][Te]c3cccc(C4(C)OCCO4)c3)c2)OCCO1`, for which, in the series with Leishmania amazonensis [1], the “Ratio IC50” value turned out to be 20. For the same molecule, the selectivity ratio in series [2] is 25. The same molecule displayed an IC50 in the series on Leishmania amazonensis [3] of 0.9 µM.

As a reminder, the CC50 is the concentration at which the toxic effect on the cells reaches its halfway point. `CC1(c2ccc([Te][Te]c3ccc(C4(C)OCCO4)cc3)cc2)OCCO1` returned a CC50 at 48 h in series [4] of 8.3 µM. Moreover, in the series on Leishmania amazonensis [1], the “Ratio IC50” value is recorded as 20. Moreover, the selectivity ratio in series [2] was 194; in series [6] it was 18. In addition, the concentration for half-maximal inhibition (IC50) with Leishmania amazonensis [5] came out at 0.5 µM; in the series on Leishmania amazonensis [3] it was 0.9 µM.

In the case of `CC1(c2ccccc2[Te][Te]c2ccccc2C2(C)OCCO2)OCCO1`, the “Ratio IC50” value with Leishmania amazonensis [1] was 3. The selectivity ratio in series [2] amounted to 2. Further, the IC50 with Leishmania amazonensis [3] is 8 µM.

`c1ccc([Te][Te]c2ccccc2)cc1`: the selectivity ratio in series [2] was 42. Further, the IC50 with Leishmania amazonensis [3] came to 1.4 µM.

For `CC[N+](CC)(CC)Cc1ccccc1.ClC1=C[Te-](Cl)(Cl)(Cl)OC1`, it took 4 µM to reach half-maximal inhibition with Leishmania amazonensis [7] (IC50).

In turn, `CCCCCCCCCCCCCCCCOP(=O)([O-])OCC[N+](C)(C)C` [MILTEFOSINE] showed a CC50 at 48 h in series [4] of 20.3 µM. Also, the selectivity ratio in series [2] is 3; in series [6], 12. Besides, the half-maximal inhibitory concentration (IC50) in the series on Leishmania amazonensis [5] is 1.7 µM; with Leishmania amazonensis [3], 20.7 µM.
